Test [1] deals with Heat shock protein HSP 90-beta (Homo sapiens) (UniProt P08238). Put plainly: Inhibition of HSP90-mediated antiapoptotic activity in human NCI-N417 cells assessed as mitochondrial membrane depolarization at 5 uM after 96 hrs by JC-1 staining-based flow cytometry. The following applies: NCI-H417. Format: cell-based. Put shortly: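 Mitochondrial membrane potential was measured by JC-1 staining and flow cytometry. Depolarization was scored as a shift to cells emitting only green fluorescence. The mitochondrial uncoupler CCCP served as positive control.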

Test [2] shares this target. As to the kind of experiment: Inhibition of HSP90-mediated antiapoptotic activity in human NCI-H526 cells assessed as disruption of protein-Apaf-1 complex at 50 uM after 24 hrs by Western blot analysis. It counts as cell-based. Put shortly:
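NCI-H526 cells treated for 24 h with vehicle or inhibitors (20 µM or 50 µM). Proteins isolated with Apaf-1-specific antibody and whole lysates analysed by western blot. n = 3.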

Test [3] shares this target. Put plainly: Inhibition of HSP90-mediated antiapoptotic activity in human NCI-N417 cells assessed as subG1 accumulation at 15 uM after 72 hrs by propidium iodide staining-based flow cytometry. The following applies: NCI-H417. Format: cell-based. Put shortly:
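Asynchronously growing cells were treated with compound, stained with propidium iodide and analysed by flow cytometry. The read-out was the percentage of cells with sub-G1 DNA content.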

The target is the same in test [4]. As to the kind of experiment: Inhibition of HSP90-mediated antiapoptotic activity in human NCI-H526 cells assessed as induction of PARP cleavage at 10 uM after 24 hrs by Western blot analysis. Format: cell-based. In outline:
(§1)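 NCI-H526 cells at 60–70% confluence were exposed to drug or DMSO for 24 h. Lysed in 50 mM Tris pH 7.4, 150 mM NaCl, 1% NP-40, with protein measured by BCA. 20–100 µg run on SDS-PAGE and blotted to nitrocellulose. Probed with cleaved-protein antibodies and peroxidase secondary at 1:5,000, with β-actin as loading control.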

For test [5], the system named is SK-BR-3. Put plainly: Inhibition of HSP70-mediated antiapoptotic activity in human SKBR3 cells assessed as increase in caspase-3 activity after 24 hrs by Western blot analysis. Format: cell-based.
The target in test [6] is Heat shock protein HSP 90-beta (Homo sapiens) (UniProt P08238). As to the kind of experiment: Effect on HSP90-mediated survivin expression in human NCI-H526 cells at 25 uM after 24 hrs by Western blot analysis. Format: cell-based. In outline:
(§2)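 NCI-H526 cells were exposed for 24 h to drug or DMSO vehicle. Lysates were made in 50 mM Tris pH 7.4, 150 mM NaCl, 1% NP-40 and quantified by BCA. Western blot used 20–100 µg protein per lane, with β-actin as loading control.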

For test [7] the target is unchanged. As to the kind of experiment: Inhibition of HSP90-mediated antiapoptotic activity in human MCF7 cells assessed as induction of cell growth arrest at 20 uM after 24 hrs by propidium iodide staining-based flow cytometry.
For test [8] the target is unchanged. Put plainly: Inhibition of HSP90-mediated antiapoptotic activity in human NCI-H526 cells assessed as induction of caspase-9 cleavage at 10 uM after 24 hrs by Western blot analysis. Format: cell-based. Put shortly: as §1
The target is the same in test [9]. Put plainly: Inhibition of HSP90-mediated antiapoptotic activity in human NCI-H526 cells assessed as induction of Akt degradation at 50 uM after 24 hrs by Western blot analysis. Format: cell-based.
The test system of test [10] is NCI-H526. Put plainly: Inhibition of HSP70-mediated antiapoptotic activity in human NCI-H526 cells assessed as release of Apaf-1 from chaperon complex after 24 hrs by Western blot analysis. Format: cell-based. Put shortly:
(§3)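 NCI-H526 cells were treated for 24 h. PARP and caspase-3 cleavage were read by western blot of lysates in Tris/NaCl/NP-40 buffer. Apaf-1 complexes were immunoprecipitated with Apaf-1 antibody, using control IgG, then blotted.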

Test [11] has as its system SK-BR-3. As to the kind of experiment: Inhibition of HSP70-mediated antiapoptotic activity in human SKBR3 cells assessed as induction of caspase-3 cleavage after 24 hrs by Western blot analysis. It counts as cell-based. Put shortly:
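SKBr3 cells were treated for 24 h. Lysates were probed by western blot for caspase-3 and PARP cleavage. Apaf-1 complexes were pulled down with Apaf-1 antibody (with control IgG) and immunoblotted.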

For test [12], the target named is Heat shock protein HSP 90-beta (Homo sapiens) (UniProt P08238). Put plainly: Inhibition of HSP90-mediated antiapoptotic activity in human NCI-H526 cells assessed as release of Apaf-1 from chaperon complex at 20 uM after 1 hr by Western blot analysis. It counts as cell-based. Put shortly:
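NCI-H526 cells treated with 20 µM for the indicated times. Complexes immunoprecipitated with Apaf-1 or caspase-9 antibodies, with control IgG alongside. Co-precipitated proteins identified by western blot.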

Test [13] has the same target. As to the kind of experiment: Inhibition of HSP90-mediated antiapoptotic activity in human NCI-H526 cells assessed as subG1 accumulation at 15 uM after 72 hrs by propidium iodide staining-based flow cytometry. Format: cell-based. In outline:
(§4)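 SCLC cells treated for 72 h with graded doses. Mitochondrial membrane potential read by flow cytometry after JC-1 staining, with green-only emission indicating depolarization. Sub-G1 DNA content read after propidium iodide staining. CCCP used as positive control. n = 3 repeat experiments.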

The target is the same in test [14]. Put plainly: Inhibition of HSP90-mediated antiapoptotic activity in human NCI-H526 cells assessed as subG1 accumulation at 5 uM after 72 hrs by propidium iodide staining-based flow cytometry. It counts as cell-based. Put shortly:
as §4

Test [15] shares this target. As to the kind of experiment: Inhibition of HSP90-mediated antiapoptotic activity in human NCI-H526 cells assessed as reduction in BAD phosphorylation at 50 uM after 24 hrs by Western blot analysis. Format: cell-based.
Test [16] has the same target. As to the kind of experiment: Inhibition of HSP90-mediated antiapoptotic activity in human MCF7 cells assessed as induction of caspase-3 cleavage at 400 uM after 24 hrs by Western blot analysis. Format: cell-based.
Test [17] shares this target. As to the kind of experiment: Inhibition of HSP90-mediated antiapoptotic activity in human NCI-H526 cells assessed as induction of caspase-3 cleavage at 10 uM after 72 hrs by fluorescence assay in presence of caspase-9 inhibitor Z-LEHD-FMK. Format: cell-based.
The target is the same in test [18]. As to the kind of experiment: Inhibition of HSP90-mediated antiapoptotic activity in human SKBR3 cells assessed as induction of caspase-3 cleavage at 20 uM after 24 hrs by Western blot analysis. It counts as cell-based. The following applies: SK-BR-3. Put shortly: (§5)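 SKBr3 cells at 60–70% confluence were exposed to drug or DMSO vehicle. Lysis was in 50 mM Tris pH 7.4, 150 mM NaCl, 1% NP-40, with protein measured by BCA. Lysates of 20–100 µg were run on SDS-PAGE, blotted to nitrocellulose, probed with primary antibodies and detected with a peroxidase-conjugated secondary (1:5,000). Loading was checked with β-actin or PI(3)K p85.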

Test [19] shares this target. Put plainly: Effect on HSP90-mediated Bcl-2 expression in human NCI-H526 cells at 25 uM after 24 hrs by Western blot analysis. It counts as cell-based. Put shortly: as §2
Test [20] shares this target. As to the kind of experiment: Inhibition of HSP90-mediated antiapoptotic activity in human MCF7 cells assessed as induction of cell growth arrest at 50 uM after 24 hrs by propidium iodide staining-based flow cytometry.
Test [21] has as its system NCI-H526. As to the kind of experiment: Inhibition of HSP70-mediated antiapoptotic activity in human NCI-H526 cells assessed as induction of PARP cleavage after 24 hrs by Western blot analysis. It counts as cell-based. Put shortly:
as §3

The target in test [22] is Heat shock protein HSP 90-beta (Homo sapiens) (UniProt P08238). As to the kind of experiment: Inhibition of HSP90-mediated antiapoptotic activity in human SKBR3 cells assessed as induction of caspase-9 cleavage at 20 uM after 24 hrs by Western blot analysis. The following applies: SK-BR-3. Format: cell-based. In outline: as §5
For test [23] the target is unchanged. Put plainly: Inhibition of HSP90-mediated antiapoptotic activity in human SKBR3 cells assessed as induction of caspase-9 cleavage at 50 uM after 24 hrs by Western blot analysis. The settings on record: SK-BR-3. Format: cell-based. In outline:
as §5

The target is the same in test [24]. As to the kind of experiment: Inhibition of HSP90-mediated antiapoptotic activity in human SKBR3 cells assessed as induction of PARP cleavage at 50 uM after 24 hrs by Western blot analysis. The settings on record: SK-BR-3. It counts as cell-based. Put shortly: as §5

This passage reports Activity and inhibition results from ChEMBL document CHEMBL1240328, “Selective compounds define Hsp90 as a major inhibitor of apoptosis in small-cell lung cancer” (Nat Chem Biol, 2007).

Calls of active or inactive are those of the source. The calls are words filed in the database; no cut-off is given here.

Sequence of Heat shock protein HSP 90-beta (Homo sapiens) (P08238 whole entry): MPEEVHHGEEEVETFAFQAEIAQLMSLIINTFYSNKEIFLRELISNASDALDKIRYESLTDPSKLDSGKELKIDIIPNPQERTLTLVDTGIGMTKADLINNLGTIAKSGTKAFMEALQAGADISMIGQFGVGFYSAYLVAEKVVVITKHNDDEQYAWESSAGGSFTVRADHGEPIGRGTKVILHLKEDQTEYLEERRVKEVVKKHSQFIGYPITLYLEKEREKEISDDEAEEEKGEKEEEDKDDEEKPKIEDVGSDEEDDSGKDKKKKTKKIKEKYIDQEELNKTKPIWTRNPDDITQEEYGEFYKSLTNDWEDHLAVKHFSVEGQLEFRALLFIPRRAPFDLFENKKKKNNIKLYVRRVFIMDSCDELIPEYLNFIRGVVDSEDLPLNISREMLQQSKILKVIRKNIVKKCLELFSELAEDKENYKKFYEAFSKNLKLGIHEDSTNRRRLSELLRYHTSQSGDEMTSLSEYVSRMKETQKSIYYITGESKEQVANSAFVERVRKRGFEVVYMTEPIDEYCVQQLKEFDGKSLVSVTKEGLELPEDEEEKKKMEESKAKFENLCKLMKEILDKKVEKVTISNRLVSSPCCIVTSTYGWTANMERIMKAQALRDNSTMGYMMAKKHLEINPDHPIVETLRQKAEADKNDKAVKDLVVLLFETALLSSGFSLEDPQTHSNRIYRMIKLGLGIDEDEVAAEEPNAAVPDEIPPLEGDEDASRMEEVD

Consider `O=CN1CC/C(=C/c2ccc3c(c2)OCO3)C1=O`, for which the result in [1], in [2], in [3], in test [4], in test [6] and in test [7] was inactive. Moreover, the outcome in [8], in [9], in test [12], in test [13], in test [14] and in test [15] was inactive. Also, the outcome in [16], in test [17], in test [18], in test [19], in [20] and in test [22] was inactive. The result in [23] and in test [24] was inactive. Further, the inhibition entry in [5] and in test [11] was “Active” throughout. The inhibition result in test [10] and in test [21] was “inactive” each time.
